In ChEMBL document CHEMBL3286116, “Synthesis, biological evaluation and structure-activity correlation study of a series of imidazol-based compounds as Candida albicans inhibitors” (Eur J Med Chem, 2014):
Values after ≈ are worked out from the molar mass of the structure shown.

Legend:
Assay type in all cases: functional
Candida albicans [1] = assay: Antifungal activity against Candida albicans ATCC 90028 after 48 hrs by CLSI broth microdilution method; details: ATCC 90028, 48 h
How it was run: (§1)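 Yeast CLSI broth microdilution (M27-A3). Compounds dissolved in DMSO at 100× the top test concentration, then diluted as serial two-fold dilutions in RPMI 1640 to final 0.125–64. Inoculum was 1.0–1.5 × 10^3 cells mL−1, incubated at 35 °C and read for growth at 48 h. MIC is the lowest concentration giving ≥50% growth inhibition versus growth control. Reported as the median of five replicates and as the geometric mean.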

Candida albicans [2] = assay: Antifungal activity against Candida albicans ATCC 20891 after 48 hrs by CLSI broth microdilution method; details: ATCC 20891, 48 h; how it was run: as §1
Candida albicans [3] = assay: Antifungal activity against Candida albicans PMC 1011 after 48 hrs by CLSI broth microdilution method; details: PMC 1011, 48 h; how it was run: as §1
Pichia kudriavzevii [4] = assay: Antifungal activity against Candida krusei DSM 6128 after 48 hrs by CLSI broth microdilution method; details: DSM 6128, 48 h; how it was run: as §1
Pichia kudriavzevii [5] = assay: Antifungal activity against Candida krusei PMC 0613 after 48 hrs by CLSI broth microdilution method; details: PMC 0613, 48 h; how it was run: as §1
Candida tropicalis [6] = assay: Antifungal activity against Candida tropicalis PMC 0910 after 48 hrs by CLSI broth microdilution method; details: PMC 0910, 48 h; how it was run: as §1
Candida tropicalis [7] = assay: Antifungal activity against Candida tropicalis DSM 11953 after 48 hrs by CLSI broth microdilution method; details: DSM 11953, 48 h; how it was run: as §1
Candida parapsilosis [8] = assay: Antifungal activity against Candida parapsilosis DSM 11224 after 48 hrs by CLSI broth microdilution method; details: Lodderomyces parapsilosis, DSM 11224, 48 h; how it was run: as §1
Candida parapsilosis [9] = assay: Antifungal activity against Candida parapsilosis ATCC 22019 after 48 hrs by CLSI broth microdilution method; details: Lodderomyces parapsilosis, ATCC 22019, 48 h; how it was run: as §1
Nakaseomyces glabratus [10] = assay: Antifungal activity against Candida glabrata PMC 0805 after 48 hrs by CLSI broth microdilution method; details: PMC 0805, 48 h; how it was run: as §1
Nakaseomyces glabratus [11] = assay: Antifungal activity against Candida glabrata PMC 0807 after 48 hrs by CLSI broth microdilution method; details: PMC 0807, 48 h; how it was run: as §1
Cryptococcus neoformans [12] = assay: Antifungal activity against Cryptococcus neoformans PMC 2123 after 72 hrs by CLSI broth microdilution method; details: PMC 2123, 72 h
How it was run: (§2)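 Cryptococcus neoformans tested by CLSI broth microdilution in RPMI 1640, with serial two-fold dilutions from DMSO stocks at 100× the top concentration, final 0.125–64. Inoculum was 1.0–1.5 × 10^3 cells mL−1 at 35 °C, with growth read at 72 h. MIC is the lowest concentration with ≥50% growth inhibition versus control. Median of five replicates, plus geometric mean.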

Cryptococcus neoformans [13] = assay: Antifungal activity against Cryptococcus neoformans PMC 2136 after 72 hrs by CLSI broth microdilution method; details: PMC 2136, 72 h; how it was run: as §2
Cryptococcus neoformans [14] = assay: Antifungal activity against Cryptococcus neoformans PMC 2115 after 72 hrs by CLSI broth microdilution method; details: PMC 2115, 72 h; how it was run: as §2
Cryptococcus neoformans [15] = assay: Antifungal activity against Cryptococcus neoformans PMC 2103 after 72 hrs by CLSI broth microdilution method; details: PMC 2103, 72 h; how it was run: as §2
Cryptococcus neoformans [16] = assay: Antifungal activity against Cryptococcus neoformans PMC 2107 after 72 hrs by CLSI broth microdilution method; details: PMC 2107, 72 h; how it was run: as §2
Cryptococcus neoformans [17] = assay: Antifungal activity against Cryptococcus neoformans PMC 2102 after 72 hrs by CLSI broth microdilution method; details: PMC 2102, 72 h; how it was run: as §2
Cryptococcus neoformans [18] = assay: Antifungal activity against Cryptococcus neoformans DSM 11959 after 72 hrs by CLSI broth microdilution method; details: DSM 11959, 72 h; how it was run: as §2
Cryptococcus neoformans [19] = assay: Antifungal activity against Cryptococcus neoformans PMC 2111 after 72 hrs by CLSI broth microdilution method; details: PMC 2111, 72 h; how it was run: as §2
[20] = tested on: Trichophyton mentagrophytes; assay: Antifungal activity against Trichophyton mentagrophytes DSM 4870 after 72 hrs by CLSI broth microdilution method; details: DSM 4870, 72 h
How it was run: (§3)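 Dermatophytes tested by CLSI broth microdilution for filamentous fungi (M38-A2). Serial two-fold dilutions of DMSO-dissolved compound in RPMI 1640, final 0.125–64. Inoculum was 0.4–5 × 10^4 CFU mL−1, incubated at 35 °C and read at 72 h. MIC80 is the lowest concentration giving ≥80% growth inhibition versus growth control. Median of five replicates, plus geometric mean.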

[21] = tested on: Trichophyton mentagrophytes; assay: Antifungal activity against Trichophyton mentagrophytes PMC 6515 after 72 hrs by CLSI broth microdilution method; details: PMC 6515, 72 h; how it was run: as §3
[22] = tested on: Trichophyton mentagrophytes; assay: Antifungal activity against Trichophyton mentagrophytes PMC 6531 after 72 hrs by CLSI broth microdilution method; details: PMC 6531, 72 h; how it was run: as §3
[23] = tested on: Trichophyton mentagrophytes; assay: Antifungal activity against Trichophyton mentagrophytes PMC 6509 after 72 hrs by CLSI broth microdilution method; details: PMC 6509, 72 h; how it was run: as §3
[24] = tested on: Trichophyton mentagrophytes; assay: Antifungal activity against Trichophyton mentagrophytes PMC 6503 after 72 hrs by CLSI broth microdilution method; details: PMC 6503, 72 h; how it was run: as §3
[25] = tested on: Trichophyton mentagrophytes; assay: Antifungal activity against Trichophyton mentagrophytes PMC 6552 after 72 hrs by CLSI broth microdilution method; details: PMC 6552, 72 h; how it was run: as §3
Nannizzia gypsea [26] = assay: Antifungal activity against Microsporum gypseum PMC 7303 after 72 hrs by CLSI broth microdilution method; details: PMC 7303, 72 h; how it was run: as §3
Nannizzia gypsea [27] = assay: Antifungal activity against Microsporum gypseum PMC 7331 after 72 hrs by CLSI broth microdilution method; details: PMC 7331, 72 h; how it was run: as §3
Nannizzia gypsea [28] = assay: Antifungal activity against Microsporum gypseum DSM 3824 after 72 hrs by CLSI broth microdilution method; details: DSM 3824, 72 h; how it was run: as §3
Candida albicans [29] = assay: Antifungal activity against Candida albicans ATCC 24433 after 48 hrs by CLSI broth microdilution method; details: ATCC 24433, 48 h; how it was run: as §1
Candida albicans [30] = assay: Antifungal activity against Candida albicans ATCC 3153 after 48 hrs by CLSI broth microdilution method; details: ATCC 3153, 48 h; how it was run: as §1
Candida albicans [31] = assay: Antifungal activity against Candida albicans ATCC 10231 after 48 hrs by CLSI broth microdilution method; details: ATCC 10231, 48 h; how it was run: as §1
Candida albicans [32] = assay: Antifungal activity against Candida albicans ATCC 76615 after 48 hrs by CLSI broth microdilution method; details: ATCC 76615, 48 h; how it was run: as §1
Candida albicans [33] = assay: Antifungal activity against Candida albicans ATCC 10261 after 48 hrs by CLSI broth microdilution method; details: ATCC 10261, 48 h; how it was run: as §1

SMILES: O=C(Nc1ccc(N2CCN(c3ccc(Cl)cc3)CC2)cc1)O[C@H](Cn1ccnc1)c1ccc(F)cc1
- MIC50 (Candida albicans [1]): 32 µg/mL (≈ 61.5 µM)
- MIC50 (Candida albicans [2]): 32 µg/mL (≈ 61.5 µM)
- MIC50 (Candida albicans [3]): 32 µg/mL (≈ 61.5 µM)
- MIC50 (Pichia kudriavzevii [4]): 2 µg/mL (≈ 3.85 µM)
- MIC50 (Pichia kudriavzevii [5]): 1 µg/mL (≈ 1.92 µM)
- MIC50 (Candida tropicalis [6]): 32 µg/mL (≈ 61.5 µM)
- MIC50 (Candida tropicalis [7]): 16 µg/mL (≈ 30.8 µM)
- MIC50 (Candida parapsilosis [8]): 2 µg/mL (≈ 3.85 µM)
- MIC50 (Candida parapsilosis [9]): 4 µg/mL (≈ 7.69 µM)
- MIC50 (Nakaseomyces glabratus [10]): 2 µg/mL (≈ 3.85 µM)
- MIC50 (Nakaseomyces glabratus [11]): 4 µg/mL (≈ 7.69 µM)
- MIC50 (Cryptococcus neoformans [12]): 2 µg/mL (≈ 3.85 µM)
- MIC50 (Cryptococcus neoformans [13]): 2 µg/mL (≈ 3.85 µM)
- MIC50 (Cryptococcus neoformans [14]): 2 µg/mL (≈ 3.85 µM)
- MIC50 (Cryptococcus neoformans [15]): 1 µg/mL (≈ 1.92 µM)
- MIC50 (Cryptococcus neoformans [16]): 1 µg/mL (≈ 1.92 µM)
- MIC50 (Cryptococcus neoformans [17]): 2 µg/mL (≈ 3.85 µM)
- MIC50 (Cryptococcus neoformans [18]): 1 µg/mL (≈ 1.92 µM)
- MIC50 (Cryptococcus neoformans [19]): 1 µg/mL (≈ 1.92 µM)
- MIC80 [20]: 128 µg/mL (≈ 246 µM)
- MIC80 [21]: 128 µg/mL (≈ 246 µM)
- MIC80 [22]: 128 µg/mL (≈ 246 µM)
- MIC80 [23]: 128 µg/mL (≈ 246 µM)
- MIC80 [24]: 128 µg/mL (≈ 246 µM)
- MIC80 [25]: 128 µg/mL (≈ 246 µM)
- MIC80 (Nannizzia gypsea [26]): 64 µg/mL (≈ 123 µM)
- MIC80 (Nannizzia gypsea [27]): 128 µg/mL (≈ 246 µM)
- MIC80 (Nannizzia gypsea [28]): 128 µg/mL (≈ 246 µM)
- MIC50 (Candida albicans [29]): 64 µg/mL (≈ 123 µM)
- MIC50 (Candida albicans [30]): 64 µg/mL (≈ 123 µM)
- MIC50 (Candida albicans [31]): 32 µg/mL (≈ 61.5 µM)
- MIC50 (Candida albicans [32]): 32 µg/mL (≈ 61.5 µM)
- MIC50 (Candida albicans [33]): 64 µg/mL (≈ 123 µM)

SMILES: O=C(OC(Cn1ccnc1)c1ccc(F)cc1)N1CCN(C(=O)c2ccco2)CC1 (stereo unspecified)
- MIC50 (Candida albicans [1]): 32 µg/mL (≈ 77.6 µM)
- MIC50 (Candida albicans [2]): 128 µg/mL (≈ 310 µM)
- MIC50 (Candida albicans [3]): 32 µg/mL (≈ 77.6 µM)
- MIC50 (Pichia kudriavzevii [4]): 128 µg/mL (≈ 310 µM)
- MIC50 (Pichia kudriavzevii [5]): 32 µg/mL (≈ 77.6 µM)
- MIC50 (Candida tropicalis [6]): 128 µg/mL (≈ 310 µM)
- MIC50 (Candida tropicalis [7]): 64 µg/mL (≈ 155 µM)
- MIC50 (Candida parapsilosis [8]): 32 µg/mL (≈ 77.6 µM)
- MIC50 (Candida parapsilosis [9]): 16 µg/mL (≈ 38.8 µM)
- MIC50 (Nakaseomyces glabratus [10]): 32 µg/mL (≈ 77.6 µM)
- MIC50 (Nakaseomyces glabratus [11]): 128 µg/mL (≈ 310 µM)
- MIC50 (Cryptococcus neoformans [12]): 128 µg/mL (≈ 310 µM)
- MIC50 (Cryptococcus neoformans [13]): 64 µg/mL (≈ 155 µM)
- MIC50 (Cryptococcus neoformans [14]): 128 µg/mL (≈ 310 µM)
- MIC50 (Cryptococcus neoformans [15]): 64 µg/mL (≈ 155 µM)
- MIC50 (Cryptococcus neoformans [16]): 128 µg/mL (≈ 310 µM)
- MIC50 (Cryptococcus neoformans [17]): 128 µg/mL (≈ 310 µM)
- MIC50 (Cryptococcus neoformans [18]): 64 µg/mL (≈ 155 µM)
- MIC50 (Cryptococcus neoformans [19]): 128 µg/mL (≈ 310 µM)
- MIC80 [20]: 128 µg/mL (≈ 310 µM)
- MIC80 [21]: 128 µg/mL (≈ 310 µM)
- MIC80 [22]: 64 µg/mL (≈ 155 µM)
- MIC80 [23]: 64 µg/mL (≈ 155 µM)
- MIC80 [24]: 128 µg/mL (≈ 310 µM)
- MIC80 [25]: 128 µg/mL (≈ 310 µM)
- MIC80 (Nannizzia gypsea [26]): 128 µg/mL (≈ 310 µM)
- MIC80 (Nannizzia gypsea [27]): 128 µg/mL (≈ 310 µM)
- MIC80 (Nannizzia gypsea [28]): 128 µg/mL (≈ 310 µM)
- MIC50 (Candida albicans [29]): 128 µg/mL (≈ 310 µM)
- MIC50 (Candida albicans [30]): 128 µg/mL (≈ 310 µM)
- MIC50 (Candida albicans [31]): 64 µg/mL (≈ 155 µM)
- MIC50 (Candida albicans [32]): 128 µg/mL (≈ 310 µM)
- MIC50 (Candida albicans [33]): 128 µg/mL (≈ 310 µM)
